Measurements of several laboratories.

With `COc1cccc2c(NCc3ccccc3)nc(-n3c(=O)oc4ccccc43)nc12` the solubility was 0.02 µg/mL (aqueous buffer; pH 5).
For `O=C(c1ccccn1)N(Cc1cccs1)C1(C(=O)NC2CCCCC2)CCCCC1`, the solubility was 6.6 µg/mL (aqueous buffer; pH 6.2).
`Cl.c1ccc(Cn2c(N3CCNCC3)nc3cc(-c4ccccc4)ccc32)cc1` gave a solubility of 25 µM (shake flask; aqueous buffer; 20 h, pH 6.5, 25 °C).
With `Brc1cccc2c(NCc3ccccc3)nc(NCc3ccccc3)nc12` the solubility was under 0.01 µg/mL (aqueous buffer; pH 7.4).
`O=C(Nc1ccc(S(=O)(=O)N2CCC(Cl)CC2)cc1)c1ccc([N+](=O)[O-])o1` gave a solubility of 9.4 µM (PBS; pH 7.4).
The solubility of `c1ccc(CNc2nc(N3CCOc4ccccc43)nc3ccccc23)cc1` is reported as 0.48 µg/mL (aqueous buffer; pH 7.4).
`CC(C)[C@@H]1CC[C@@H](C)CC1=O` gave a solubility of 3000 µM (PBS; 48 h, pH 7.4, 25 °C).
The solubility of `CCOc1ccc2cc(-c3nn(C(C)C)c(N)c3C(N)=O)cnc2c1` is reported as 99 µM (PBS; pH 6.5, 25 °C).
With `COc1c(N2CCNC(C)C2)c(F)cc2c(=O)c(C(=O)NCCCN(C)C)cn(C3CC3)c12` (racemic) the solubility was 72000 µM (water).
`O=C(O)c1ccccc1O` gave a solubility of 7700 µg/mL (PBS; pH 7.4).
With `O=C1NCCc2nc(OCc3cccc(F)c3)ccc21` the solubility was 114 µM (FaSSIF; 24 h, pH 7.2).
With `Cc1ccc(Nc2nc(NCc3ccccc3)c3ccccc3n2)cc1F` the solubility was 0.05 µg/mL (aqueous buffer; pH 7.4).
`CC(=O)N1CCN(c2ccc(OCC3COC(Cn4ccnc4)(c4ccc(Cl)cc4Cl)O3)cc2)CC1` (centres unmarked) has a solubility of 55.6 µM (PBS; pH 7.4).
`CN(C)C1CN(Cc2ccc(NC(=O)c3ccc(OCCCl)c([N+](=O)[O-])c3)cc2C(F)(F)F)C1` has a solubility of under 5 µg/mL (HPLC; water; 1 h).
With `CCc1cc(O)ccc1-c1ccc2c(-c3nc4c([nH]3)CN(C(C)C)[C@H](C(=O)N3CC(N(C)C)C3)C4)n[nH]c2c1` the solubility was 13 µM (aqueous buffer).
`Brc1ccccc1CNc1nc(NCc2ccccc2)c2ccccc2n1` gave a solubility of 0.14 µg/mL (aqueous buffer; pH 7.4).
`COc1cccc(OC)c1-c1nc(C(=O)N[C@@H](CC(C)C)C(=O)O)cn1-c1cccc2ccccc12` has a solubility of over 145 µg/mL (aqueous buffer; pH 7.4).
With `COc1cc(OC)cc(N(CCNC(C)C)c2ccc3ncc(-c4cnn(C)c4)nc3c2)c1` the solubility was 23200 µg/mL (aqueous buffer; pH 3.96).
With `COc1ccnc(CNC(=O)c2cn(Cc3ccc(Cn4ccccc4=O)cc3)nc2C(F)(F)F)c1F` the solubility was 20 µg/mL (FaSSIF; 4 h, pH 6.5).
With `CC(=O)N[C@@H](CC(N)=O)C(=O)N[C@@H](CCCNC(=N)N)C(=O)N[C@@H](CC(C)C)C(=O)N[C@H]1CSSC[C@@H](C(=O)N[C@H](C(N)=O)[C@@H](C)O)NC(=O)[C@H](CCCNC(=N)N)NC(=O)[C@H](Cc2c[nH]cn2)NC(=O)[C@H](C)NC(=O)CNC(=O)[C@H](Cc2c[nH]c3ccccc23)NC(=O)[C@H](CC(=O)O)NC(=O)[C@H](CCC(N)=O)NC(=O)[C@H](Cc2c[nH]c3ccccc23)NC(=O)[C@H](C(C)C)NC1=O` the solubility was 1050 µg/mL (PBS; pH 7.4).
For `COCCc1nc2nc(C)cc(Nc3ccc(C(F)(F)F)cc3)n2n1`, the solubility was 71 to 140 µM (nephelometry; aqueous buffer; pH 6.5).
`CCc1nc2ccc(Cl)cn2c1C(=O)NCc1ccc(N2CCC(c3ccc(OC(F)(F)F)cc3)CC2)cc1` gave a solubility of 61 µM (PBS).
The solubility of `CC(C)CC(=O)N1CCC[C@H](COc2cccc3c2C(N)=NS(=O)(=O)[N-]3)C1.[Na+]` is reported as 235000 µM (water).
The solubility of `Cc1ccc(F)cc1Nc1nc(NCc2ccccc2)c2ccccc2n1` is reported as 0.04 µg/mL (aqueous buffer; pH 7.4).
For `CCn1cc(CNC(=O)C2=C(C)NC(Nc3nc4ccc(F)c(N)c4o3)=NC2c2ccc(C)cc2Cl)cn1` (centres unmarked), the solubility was under 1 µg/mL (aqueous buffer; 6 h, pH 7.4).
`CN1CCN(C2CCN(c3nccc4[nH]c(-c5cc(F)cc(F)c5)nc34)CC2)CC1` gave a solubility of over 200 µM (shake flask; aqueous buffer; pH 6.5).
With `CCc1ccccc1-n1nc(C)c(C(=O)Nc2ccc3ccccc3n2)c1C` the solubility was 5.9 µg/mL (HPLC; PBS; 6 h, pH 7.4).
`CCOc1ccc2cc(-c3nn(C4CCCCCC4)c(N)c3C(N)=O)cnc2c1` has a solubility of 8.5 µM (PBS; pH 6.5, 25 °C).
`[Cl-].c1ccc2nc(Cn3c[n+](Cc4ccc5ccccc5n4)c4ccccc43)ccc2c1` gave a solubility of over 500 µg/mL (water).
With `O=C(O)Cc1ccccc1Nc1c(Cl)cccc1Cl` the solubility was 1940 µg/mL (PBS; pH 7.4).
`Cl.Clc1ccc2c(nc(N3CCNCC3)n2Cc2ccccc2)c1-c1ccccc1` gave a solubility of 195 µM (shake flask; aqueous buffer; 20 h, pH 6.5, 25 °C).
The solubility of `Brc1cccc(Nc2nc(NCc3ccccc3)c3ccccc3n2)c1` is reported as 0.01 µg/mL (aqueous buffer; pH 6.2).
`O=C(Nc1c(F)cccc1C(=O)O)c1ccc(-c2ccccc2)cc1` gave a solubility of 80 µM (shake flask; aqueous buffer; 24 h, pH 6.5, 25 °C).
The solubility of `CN1CCN([C@H]2CC[C@@H](Nc3nccc4[nH]c(-c5cc(F)cc(F)c5)nc34)CC2)CC1` is reported as over 200 µM (shake flask; aqueous buffer; pH 6.5).
The solubility of `CC(C)c1cccc2c(-c3ccccc3)cc(-c3ccc(-c4ccc(C(=O)O)cc4)[nH]3)nc12` is reported as 71.6 µM (PBS; pH 7.4).
`CCn1c(-c2nc3ccc(C(=O)N4CCCC(N)C4)cc3n2C)cc2ccccc21` (centres unmarked) has a solubility of 243 µM (aqueous buffer).
`Cc1cc(Nc2ccc(Cl)cc2)n2nc(C(C)C)nc2n1` gave a solubility of 83 to 170 µM (nephelometry; aqueous buffer; pH 6.5).
`Cc1cccc(C(=O)Nc2cccc(NC(=O)c3ccccc3)c2)c1` has a solubility of under 0.03 µM (aqueous buffer).
`COc1cccc(OC)c1-c1cc(C(=O)N[C@@H](CC(C)C)C(=O)O)nn1-c1ccnc2cc(Cl)ccc12` gave a solubility of 52.9 µg/mL (aqueous buffer; pH 5).
With `CS(=O)(=O)c1ccc2c(c1)nc(C1CCNCC1)n2Cc1ccccc1.Cl` the solubility was 200 µM (shake flask; aqueous buffer; 20 h, pH 6.5, 25 °C).
`O=C(CCCCCCC(=O)Nc1ccccc1)NO` has a solubility of 160 µg/mL (simulated gastric fluid; 48 h, pH 2, 25 °C, acidic).
`Cl.Clc1ccc2c(nc(N3CCNCC3)n2Cc2ccccc2)c1-c1ccncc1` gave a solubility of 200 µM (shake flask; aqueous buffer; 20 h, pH 6.5, 25 °C).
With `COc1ccc2cc(-c3nn(C(C)(C)C)c(N)c3C(N)=O)cnc2c1` the solubility was over 100 µM (PBS; pH 6.5, 25 °C).
`Nc1cccc(S(=O)(=O)N2CCN(S(=O)(=O)c3ccc4c(c3)OCCO4)CC2)c1` has a solubility of 4.1 µg/mL (aqueous buffer).
`OCCOc1cccc2c(NCc3ccccc3)nc(N3CCOc4ccccc43)nc12` has a solubility of 0.43 µg/mL (aqueous buffer; pH 7.4).
With `Cc1c(F)cccc1NC(=O)Nc1ccc(Cl)c(S(=O)(=O)[C@H]2CCCNC2)c1O` the solubility was 6 µg/mL (aqueous buffer; 4 h, pH 5).
`N=C(N)NCc1ccc(NC(=O)c2ccc(C(=O)Nc3ccc(C4=CCN(C(=N)N)CC4)cc3)cn2)cc1` has a solubility of 4.5 µg/mL (shake flask; aqueous buffer; pH 7.4).
`Cc1cc(Nc2ccc(S(F)(F)(F)(F)F)cc2)n2nc(C(C)(F)F)nc2n1` gave a solubility of 30 to 60 µM (nephelometry; aqueous buffer; pH 6.5).
`CC[C@H](C)[C@H](NC(=O)[C@H](Cc1ccccc1)NC(=O)[C@H](Cc1ccc(O)cc1)NC(=O)[C@@H]1CCCN1C(=O)[C@@H](N)Cc1ccc(O)cc1)C(=O)N1CCC[C@H]1C(=O)N[C@@H](CC(C)C)C(=O)NCC(=O)NCC(=O)NCC(=O)N[C@@H](CCC(=O)O)C(=O)N[C@H](C(=O)N[C@@H](CC(N)=O)C(=O)N[C@@H](CC(C)C)[C@@H](O)CC(=O)N[C@H](C(=O)N[C@@H](C)C(=O)N[C@@H](CCC(=O)O)C(=O)N1CCC[C@@H]1C(=O)N[C@@H](CCCCNC(=O)CCC(=O)O[C@H]1CC[C@@]2(C)C(=CC[C@H]3[C@@H]4CC[C@H]([C@H](C)CCCC(C)C)[C@@]4(C)CC[C@@H]32)C1)C(N)=O)C(C)C)C(C)C` has a solubility of under 1 µg/mL (aqueous buffer; pH 6.5).
`CCOc1ccc2cc(-c3nn(C4CCC4)c(N)c3C(N)=O)cnc2c1` gave a solubility of 10.9 µM (PBS; pH 6.5, 25 °C).
With `CN1CCN(CC2CCN(c3nccc4[nH]c(-c5cccc(OCCN)c5)nc34)CC2)CC1` the solubility was over 200 µM (shake flask; aqueous buffer; pH 6.5).
`CSC[C@H]1O[C@@H](n2cnc3c(N)ncnc32)[C@H](O)[C@@H]1O` gave a solubility of 110 µM (PBS).
For `CN1CCN(C2=Nc3cc(Cl)ccc3Nc3ccccc32)CC1`, the solubility was 350 µg/mL (FaSSIF; 24 h, pH 7.4, 37 °C).
With `Fc1ccc(-c2nc3c(N4CCN5CCC4CC5)nccc3[nH]2)cc1F` the solubility was over 200 µM (shake flask; aqueous buffer; pH 6.5).
With `CCc1nc2nc(C)cc(Nc3ccc(Cl)cc3)n2n1` the solubility was 170 to 350 µM (nephelometry; aqueous buffer; pH 6.5).
For `CCCCOC(=O)c1ccc(N)cc1`, the solubility was 226 µg/mL (PBS; pH 7.4).
